Rpn11 inh – blocks the human proteasome subunit Rpn11; O00487; human 26S proteasome, Ub4-pepOG fluorescence polarization; 20S core pre-blocked with epoxomicin; inhibition, % at 20 µM; hit rate 0.59% among 360,000;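 active means inhibition at 20 µM, scaled to each plate's controls, above about 33%, limit read from the data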
PREPL inhibitor – human PREPL enzyme inhibition. Q4J6C6. recombinant PREPL, fluorescence polarization activity-based probe. inhibition, % at 5.96 µM. hit rate 0.68% among 320,000. AID 2751; in the data active means inhibition above about 43%;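 further: 0% = enzyme with DMSO and 100% = wells lacking enzyme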
TbMetRS inhib – blocks T. brucei methionyl-tRNA synthetase activity; purified T. brucei MetRS, ATP depletion, Kinase-Glo luminescence; inhibition, % at 11.9 µM; hit rate 0.4% among 360,000;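 active means inhibition above a per-plate cutoff of the control wells' mean inhibition plus 3 SD, cut at about 5.5% in these data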;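 further: 0% = DMSO wells median and 100% = median of wells with control inhibitor compound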
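Measured by: Kinase-Glo luciferase luminescence reporting remaining unconsumed ATP. Material: purified T. brucei MetRS enzyme. Doses: 11.9 µM compound single dose, 0.9% DMSO. Medium: HEPES buffer containing pyrophosphatase, BSA, spermine, DTT. Times: 15 min preincubation, 2 h reaction, all 25 °C. Reagent: methionine, ATP and bulk E. coli tRNA.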
CSN inh – inhibitors of human CSN-mediated cullin deneddylation; inhibition, % at 12.5 µM; Purified CSN, SCF-Nedd8-OG deneddylation, fluorescence polarization; Q92905; hit rate 0.38% among 360,000;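 active means pattern-corrected inhibition above about 35%, with an unprinted fluorescence ratio check between 0.5 and 1.5, limit read from the data, passing the limit was not always enough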;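 further: 0% = enzyme with substrate and 100% = substrate without enzyme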
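Material: human Csn5 produced in HEK293T cells; Input: enzyme 0.24 nM; Reagent: SCFSkp2-Nedd8OG substrate at 10 nM final; Dosing: 12.5 µM compound; Incubation: 90 min reaction at room temperature; Detection: fluorescence polarization of the substrate; Evaluation: % inhibition of substrate cleavage by Csn5; Control set: substrate-only high control, full reaction low control.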
Neddyl block – inhibitors of human cullin neddylation. P61081+Q13564. TR-FRET cullin neddylation, biochemical. inhibition, % at 25 µM. hit rate 0.58% among 360,000. AID 651699; in the data active means inhibition above about 36%
Target sequence (P61081 whole entry, looked up): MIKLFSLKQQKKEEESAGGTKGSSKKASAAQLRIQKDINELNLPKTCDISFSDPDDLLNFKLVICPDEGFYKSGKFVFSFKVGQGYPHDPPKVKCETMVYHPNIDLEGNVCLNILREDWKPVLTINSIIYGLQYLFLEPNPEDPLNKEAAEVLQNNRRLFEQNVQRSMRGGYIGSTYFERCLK
Target sequence (Q13564 whole entry, looked up): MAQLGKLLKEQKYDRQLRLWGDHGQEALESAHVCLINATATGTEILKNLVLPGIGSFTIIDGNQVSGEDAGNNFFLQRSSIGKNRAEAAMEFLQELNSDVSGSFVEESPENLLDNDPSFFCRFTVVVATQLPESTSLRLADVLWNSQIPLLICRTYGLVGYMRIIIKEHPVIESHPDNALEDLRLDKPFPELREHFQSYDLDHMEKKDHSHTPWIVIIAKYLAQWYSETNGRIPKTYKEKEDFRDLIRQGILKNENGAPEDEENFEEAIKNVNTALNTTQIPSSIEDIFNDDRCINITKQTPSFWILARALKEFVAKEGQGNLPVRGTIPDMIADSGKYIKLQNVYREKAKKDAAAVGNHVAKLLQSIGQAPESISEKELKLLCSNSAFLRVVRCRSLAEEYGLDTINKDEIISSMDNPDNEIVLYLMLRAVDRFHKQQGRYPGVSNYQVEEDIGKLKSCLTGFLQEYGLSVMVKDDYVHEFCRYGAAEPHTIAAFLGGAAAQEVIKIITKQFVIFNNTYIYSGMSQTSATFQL
HNF4A DNA FP – change in binding of human HNF4 alpha to DNA. P41235. HNF4a-FITC DNA binding, fluorescence polarization, 1 h. activity change, % at 10 µM. hit rate 0.3% among 360,000. AID 1224865; in the data active means activity change above about 30%, passing the limit was not always enough
Tb MetRS conf – Trypanosoma brucei MetRS inhibition confirmed; inhibition, % at 11.9 µM; hit rate 93% among 1,400; T. brucei MetRS enzyme, luminescence (ATP depletion); shares compounds with TbMetRS inhib; in the data active means inhibition above about 7%
Jurkat tox – kills Jurkat cells in T. brucei MetRS counterscreen; shares compounds with TbMetRS inhib; Jurkat cells viability, ATP luminescence; inhibition, % at 8.3 µM; hit rate 12% among 1,400; AID 624413; in the data active means inhibition above about 15%;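 further: 0% = vehicle and 100% = reference inhibitor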
Tb MetRS inh FP – orthogonal test for Trypanosoma brucei MetRS inhibitors; shares compounds with TbMetRS inhib; purified T. brucei MetRS, fluorescence polarization; inhibition, % at 11.9 µM; hit rate 44% among 1,400; in the data active means inhibition above about 17%;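 further: 0% = vehicle wells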
Starred values were filed as active, the others as inactive; x = not tested or not shown. Most compounds without a hit are left out; they make up all but 2.4% or so of the library.

SMILES | Rpn11 inh | PREPL inhibitor | TbMetRS inhib | CSN inh | Neddyl block | HNF4A DNA FP | Tb MetRS conf | Jurkat tox | Tb MetRS inh FP
C=CC[n+]1c(-c2ccccc2)csc1NC(C)(C)C | -3.2 | 4.5 | -0.2 | 3.7 | 4.2 | 2.6 | x | x | x
CC(C)(C)OC(=O)C[C@H]1C/C=C\C[C@@H](CC(=O)NCCO)C(=O)NCCOC1=O | -4.7 | 6.1 | -0.4 | -3.0 | -16.7 | 4.3 | x | x | x
CCOC(=O)C(CCc1ccccn1)c1ccccc1 (stereo unspecified) | -9.2 | x | -0.4 | 4.4 | 4.7 | -0.6 | x | x | x
Nc1nnc(CC(=O)N/N=C/c2ccc(-c3ccc(Cl)cc3Cl)o2)s1 | 3.3 | -9.0 | 10.8* | 6.8 | 12.6 | 3.1 | 2.9 | 3.7 | 5.4
Cc1ccc(C(=O)CSc2nc(-c3ccccc3)ccc2C#N)cc1 | x | 11.3 | 0.1 | 4.5 | -272.8 | 5.3 | x | x | x
CC(=O)C12OC(C)(C)OC1CC1C3CCC4=CC(=O)C=CC4(C)C3(F)C(O)CC12C (stereo unspecified) | 0.8 | x | -0.5 | 4.5 | -3.0 | 2.9 | x | x | x
COc1ccccc1NS(=O)(=O)c1cccc(NC(=O)Nc2ccccc2)c1 | -9.6 | -11.7 | 88.0* | -4.5 | -0.2 | -0.4 | 99.6* | 12.9 | 105.2*
CCCCCn1c(=O)[nH]c2cc(C(=O)N3CCN(c4ccc(C(C)=O)cc4)CC3)ccc2c1=O | -2.0 | 18.5 | -0.9 | 1.7 | 9.5 | -1.6 | x | x | x
Cc1ccccc1C(=O)NC1CCN(Cc2ccccc2)CC1 | 5.5 | 0.0 | -0.1 | 3.9 | 0.3 | 2.7 | x | x | x
CN(CC(=O)Nc1ccc(Cl)c(C(F)(F)F)c1)C(=O)c1ccc2c(c1)NC(=O)CS2 | 1.0 | 30.1 | 6.6* | 1.7 | -11.1 | 8.6 | 16.5* | -4.1 | 8.1
c1cncc(-c2ccc3ncnc(NCc4ccc5c(c4)OCO5)c3c2)c1 | 0.3 | -5.2 | 0.6 | 2.8 | -11.5 | 6.0 | x | x | x
Nc1ccc(N2CCOCC2)c2nonc12 | 6.5 | 10.2 | 26.5* | 3.0 | -29.1 | 1.9 | 4.5 | -5.5 | 0.7
COc1ccc(-n2cc(CNCCc3cnc[nH]3)c(-c3cccc(F)c3)n2)cc1 | 0.3 | 1.4 | -1.5 | 1.4 | x | -7.2 | x | x | x
Cc1cccc(NC(=O)CCCSc2nc3ccccc3[nH]2)c1 | -4.0 | 3.2 | 17.4* | 1.6 | 3.9 | 1.7 | 17.6* | 7.1 | 6.0
Cc1cc(C)cc(NC(=O)CCCSc2nc3ccccc3[nH]2)c1 | -3.3 | -10.2 | 11.2* | -3.0 | 5.1 | 2.3 | 21.6* | -3.7 | 9.8
O=C(OCC(=O)c1c[nH]c2ccccc12)c1ccc(OC(F)F)cc1 | -3.1 | x | 12.2* | -4.5 | -2.9 | 0.1 | 30.7* | 4.1 | 29.0*
COc1cc2ccccc2cc1C(=O)N1CCc2ccccc21 | -5.1 | x | -0.5 | -4.2 | 8.2 | 2.9 | x | x | x
CC(C)C[C@@H](CNCC(=O)[C@H](Cc1c[nH]c2ccccc12)NC(=O)c1[nH]cnc1C(=O)N[C@@H](C)CN)NC(=O)c1nc[nH]c1C(=O)N[C@@H](C)C(=O)O | 9.4 | x | 22.8* | 0.1 | 2.8 | 1.9 | 36.7* | -1.2 | 10.3
COc1ccc(N(CC(=O)Nc2ccc(Cl)cc2)S(=O)(=O)c2c(C)n[nH]c2C)cc1 | 4.1 | -6.8 | 8.7* | 4.2 | 7.0 | 1.8 | 17.9* | 3.6 | 9.9
CN(C)c1ccc(-c2[nH][nH]c(=O)c2NC(=O)c2ccc3ccccc3n2)cc1 | 17.9 | x | 12.7* | 3.0 | 36.9 | -1.9 | 1.2 | 6.2 | 1.8
C/C(=C1/SC(=S)N(CCC(=O)O)C1=O)c1ccc(O)cc1 | 7.6 | -10.9 | 25.9* | -2.0 | -28.0 | 2.2 | 64.1* | 2.5 | 24.5*
O=C(NCc1ccc(Cl)c(Cl)c1)c1cc(C2CCCCN2C(=O)OCCF)on1 (stereo unspecified) | 4.2 | x | 0.4 | -4.2 | -2.3 | -1.8 | x | x | x
COCCC(=O)N1CCCC(N2CCN(c3ccc(F)cc3)CC2)C1 (stereo unspecified) | 5.6 | 7.3 | -1.3 | -4.4 | 7.5 | -1.9 | x | x | x
Cc1ccc(Cl)cc1NC(=O)c1cc(NC(=O)C2CCCCC2C(=O)O)ccc1N1CCOCC1 (stereo unspecified) | 0.6 | 5.6 | -0.1 | 0.0 | 35.6 | -0.8 | x | x | x
O=[N+]([O-])c1ccc(NCCNc2ccc(Cl)nn2)cc1 | 4.1 | 20.3 | 11.1* | -6.7 | -34.5 | -0.3 | 18.1* | 2.7 | 5.0
SMILES | Rpn11 inh | PREPL inhibitor | TbMetRS inhib | CSN inh | Neddyl block | HNF4A DNA FP | Tb MetRS conf | Jurkat tox | Tb MetRS inh FP
COc1ccc(-c2cc(C(=O)Nc3cc(C)nn3-c3ccccc3)no2)cc1 | 16.4 | 2.2 | -1.1 | -0.5 | 28.6 | 0.6 | x | x | x
COc1cccc(C2c3[nH]c4ccccc4c3C[C@H]3C(=O)N(C4CC4)CC(=O)N23)c1 (stereo partly specified) | 2.4 | 2.0 | 15.9* | 4.4 | -0.5 | -1.9 | 29.9* | 8.3 | 21.7*
CCc1ccc(S(=O)(=O)Nc2ccc(-c3ccc4nnc(C)n4n3)cc2)s1 | 6.5 | 0.6 | -0.2 | -0.9 | 12.6 | 2.3 | x | x | x
CCOc1ccc(CN(C)C(=O)CNC(=O)C2CCCCC2)cc1 | -0.9 | 4.4 | -1.0 | -1.0 | 2.3 | 0.7 | x | x | x
O=C1C=CN(C2OC(CO)C(O)C2O)C(=O)C1 (stereo unspecified) | -2.7 | x | 0.3 | -0.6 | 4.0 | 5.3 | x | x | x
CC(Oc1ccc2ccc(=O)oc2c1)C(=O)NC(Cc1c[nH]c2ccc(O)cc12)C(=O)O (stereo unspecified) | -6.6 | -3.2 | 1.4 | 7.3 | 14.2 | -3.6 | x | x | x
CC(=O)c1ccc(N2CCN(C(=O)CCCn3c(=O)[nH]c4ccsc4c3=O)CC2)cc1 | 7.0 | -18.3 | 7.3* | -6.2 | 13.4 | 0.1 | 17.1* | 0.0 | 6.5
O=C(CCCCn1c(=O)[nH]c2ccccc2c1=O)N1CCN(c2cccc(C(F)(F)F)c2)CC1 | 5.4 | -6.6 | 12.0* | 3.0 | 6.3 | -0.3 | 14.0* | 8.0 | 4.5
CCCC(=O)N1CCOCC1c1cc(C(=O)NCc2ccccc2)no1 (stereo unspecified) | -3.9 | x | -0.3 | -2.8 | -0.4 | 1.2 | x | x | x
O=C(Nc1ccc(N2CCCC2)cc1)c1cccc(-c2cc3ccccc3oc2=O)c1 | 12.7 | 9.6 | -0.5 | 8.2 | 5.8 | 2.3 | x | x | x

Assay outcomes deposited in PubChem by several laboratories.
